{"source": "ChEMBL document CHEMBL4732112", "about": "“Synthesis and in vitro evaluation of novel spiroketopyrazoles as acetyl-CoA carboxylase inhibitors and potential antitumor agents” (Eur J Med Chem, 2021)", "key": {"Acetyl-CoA carboxylase 1 [1]": {"target": "T1, Acetyl-CoA carboxylase 1 (Homo sapiens, UniProt Q13085)", "test": "Inhibition of recombinant human C-terminal His-tagged ACC1 (1 to 2383 residues) expressed in baculovirus infected Sf9 insect cells at 5 uM preincubated for 15 mins followed by substrate addition and measured after 60 mins by ADP-glo luminescence assay relative to control"}, "A549 [2]": {"system": "A549", "test": "Antiproliferative activity against human A549 cells assessed as cell growth inhibition at 10 uM after 72 hrs by MTT assay relative to control", "format": "functional", "settings": "read-out: GI", "procedure,_shortened": "(§1)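 Cells were DMEM/10% FBS cultures at 37 °C, 5% CO2, seeded at 3×10^3 per well and exposed for 72 h after 24 h attachment. Read-out was MTT with formazan in DMSO and absorbance at 550 nm, expressed as inhibition rate versus control.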"}, "HepG2 [3]": {"system": "HepG2", "test": "Antiproliferative activity against human HepG2 cells assessed as cell growth inhibition at 10 uM after 72 hrs by MTT assay relative to control", "format": "functional", "settings": "read-out: GI", "procedure,_shortened": "as §1"}, "A549 [4]": {"system": "A549", "test": "Antiproliferative activity against human A549 cells assessed as cell growth inhibition after 72 hrs by MTT assay", "format": "functional, cell-based", "settings": "A549, 72 h", "procedure,_shortened": "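HepG2, A549 or MDA-MB-231 cells grown in DMEM with 10% FBS and penicillin/streptomycin at 37 °C, 5% CO2. Seeded at 3×10^3 per well, left 24 h, then exposed to a range of concentrations for 72 h. MTT added for 4 h, formazan dissolved in DMSO, absorbance read at 550 nm. Mean ± SD, n=3.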"}, "Acetyl-CoA carboxylase 1 [5]": {"target": "T1, Acetyl-CoA carboxylase 1", "test": "Inhibition of ACC1 in human HepG2 cells assessed as reduction in intracellular malonyl-CoA level measured after 48 hrs by ELISA", "format": "cell-based", "settings": "dose 1-10 µM", "procedure,_shortened": "(§2)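 HepG2 cells plated and exposed to the compound at several concentrations for 48 h. Cells washed with PBS, lysed in 1% Triton X-100 and spun 12000 rpm, 4 °C, 15 min. Malonyl-CoA measured by ELISA kit and triglyceride by GPO-POP kit, each normalised to BCA protein. Reported relative to control, mean ± SD, n=3.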"}, "Acetyl-CoA carboxylase 1 [6]": {"target": "T1, Acetyl-CoA carboxylase 1", "test": "Inhibition of ACC1 in human HepG2 cells assessed as reduction in intracellular triglyceride level measured after 48 hrs by GPO-PAP method", "format": "cell-based", "settings": "dose 1-10 µM", "procedure,_shortened": "as §2"}, "HepG2 [7]": {"system": "HepG2", "test": "Antiproliferative activity against human HepG2 cells assessed as cell viability at 0.5 uM measured after 5 days by MTT assay relative to control", "format": "functional", "settings": "HepG2, 120 h, time 5 day, read-out: Activity", "procedure,_shortened": "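HepG2 treated with 0.5 μM plus 0, 10 or 25 μM palmitate for 1, 3 and 5 days. Palmitate was complexed with 5% fatty-acid-free BSA from a 5 mM solution, then diluted in serum-free DMEM to final concentration. Viability (% control) by MTT. Mean ± SD, n=3.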"}, "HepG2 [8]": {"system": "HepG2", "test": "Cell cycle arrest in human HepG2 cells assessed as accumulation at G0/G1 phase at 1 uM measured after 48 hrs by propidium iodide staining based flow cytometry (reference value: 56.24%)", "format": "functional"}, "HepG2 [9]": {"system": "HepG2", "test": "Cell cycle arrest in human HepG2 cells assessed as accumulation at S phase at 1 uM measured after 48 hrs by propidium iodide staining based flow cytometry (reference value: 30.18%)", "format": "functional"}, "HepG2 [10]": {"system": "HepG2", "test": "Cell cycle arrest in human HepG2 cells assessed as accumulation at G0/G1 phase at 5 uM measured after 48 hrs by propidium iodide staining based flow cytometry (reference value: 56.24%)", "format": "functional"}, "HepG2 [11]": {"system": "HepG2", "test": "Cell cycle arrest in human HepG2 cells assessed as accumulation at S phase at 5 uM measured after 48 hrs by propidium iodide staining based flow cytometry (reference value: 30.18%)", "format": "functional"}, "HepG2 [12]": {"system": "HepG2", "test": "Cell cycle arrest in human HepG2 cells assessed as accumulation at G2/M phase at 10 uM measured after 48 hrs by propidium iodide staining based flow cytometry (reference value: 13.58%)", "format": "functional"}, "HepG2 [13]": {"system": "HepG2", "test": "Cell cycle arrest in human HepG2 cells assessed as reduction in cyclin D1 expression measured after 48 hrs by Western blot analysis", "format": "functional, cell-based", "settings": "dose 1-10 µM", "procedure,_shortened": "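HepG2 cells treated for 48 h and lysed. Lysates cleared at 12000 rpm for 15 min and protein measured by BCA. Run on SDS-PAGE, transferred to PVDF, blocked in 5% BSA, primary antibody at 4 °C overnight, then DyLight 800 secondary. Infrared imaging and densitometry against β-actin. Mean ± SD, n=3.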"}, "HepG2 [14]": {"system": "HepG2", "test": "Induction of apoptosis in human HepG2 cells assessed as chromatin shrinkage at 1 to 10 uM measured after 48 hrs by Hoechst 33258 staining based fluorescence microscopic analysis", "format": "functional, cell-based", "settings": "dose 1-10 µM", "procedure,_shortened": "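HepG2 cells exposed to varying concentrations for 48 h in 6-well plates. Stained with Hoechst 33258 in the dark for 20 min, then nuclear morphology inspected by fluorescence microscopy.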"}, "HepG2 [15]": {"system": "HepG2", "test": "Induction of apoptosis in human HepG2 cells assessed as increase in late apoptotic cells measured after 48 hrs by Annexin V-FITC/propidium iodide staining based flow cytometry", "format": "functional, cell-based", "settings": "dose 1-10 µM", "procedure,_shortened": "(§3)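 HepG2 cells incubated with the stated concentrations for 48 h, harvested, and stained with Annexin V-FITC and propidium iodide protected from light. Viable, early apoptotic, late apoptotic and necrotic fractions quantified by flow cytometry. Mean ± SD, n=3.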"}, "HepG2 [16]": {"system": "HepG2", "test": "Induction of apoptosis in human HepG2 cells assessed as viable cells at 1 uM measured after 48 hrs by Annexin V-FITC/propidium iodide staining based flow cytometry (reference value: 95.6%)", "format": "functional", "settings": "read-out: Activity", "procedure,_shortened": "as §3"}, "HepG2 [17]": {"system": "HepG2", "test": "Induction of apoptosis in human HepG2 cells assessed as late apoptotic cells at 1 uM measured after 48 hrs by Annexin V-FITC/propidium iodide staining based flow cytometry (reference value: 0.19%)", "format": "functional", "procedure,_shortened": "as §3"}, "HepG2 [18]": {"system": "HepG2", "test": "Induction of apoptosis in human HepG2 cells assessed as necrotic cells at 5 uM measured after 48 hrs by Annexin V-FITC/propidium iodide staining based flow cytometry (reference value: 0.22%)", "format": "functional", "procedure,_shortened": "as §3"}, "HepG2 [19]": {"system": "HepG2", "test": "Induction of apoptosis in human HepG2 cells assessed as late apoptotic cells at 10 uM measured after 48 hrs by Annexin V-FITC/propidium iodide staining based flow cytometry (reference value: 0.19%)", "format": "functional", "procedure,_shortened": "as §3"}, "HepG2 [20]": {"system": "HepG2", "test": "Induction of apoptosis in human HepG2 cells assessed as necrotic cells at 10 uM measured after 48 hrs by Annexin V-FITC/propidium iodide staining based flow cytometry (reference value: 0.22%)", "format": "functional", "procedure,_shortened": "as §3"}, "HepG2 [21]": {"system": "HepG2", "test": "Induction of apoptosis in human HepG2 cells assessed as increase in PARP cleavage at 1 to 10 uM measured after 48 hrs by Western blot analysis", "format": "functional, cell-based", "settings": "dose 1-10 µM", "procedure,_shortened": "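Western blots for Bcl-2, Bax, cleaved caspase-3 and cleaved PARP in HepG2 cells after 48 h treatment (1, 5, 10 μM for PARP). Lysates cleared, protein quantified by BCA, run on SDS-PAGE to PVDF, blocked in 5% BSA, primary overnight at 4 °C, DyLight 800 secondary. Infrared scanning and densitometry normalized to β-actin. Mean ± SD, n=3.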"}, "HepG2 [22]": {"system": "HepG2", "test": "Antiproliferative activity against human HepG2 cells assessed as combination index at 1.4 uM measured after 72 hrs in presence of 2.8 uM doxorubicin by MTT assay", "format": "functional"}, "HepG2 [23]": {"system": "HepG2", "test": "Antiproliferative activity against human HepG2 cells assessed as combination index at 0.35 uM measured after 72 hrs in presence of 0.7 uM doxorubicin by MTT assay", "format": "functional"}, "HepG2 [24]": {"system": "HepG2", "test": "Antiproliferative activity against human HepG2 cells assessed as combination index at 0.175 uM measured after 72 hrs in presence of 0.35 uM doxorubicin by MTT assay", "format": "functional"}}, "note": "Calls of active or inactive are those of the source. The rule behind the calls is not given here.", "data": [{"smiles": "CC(C)(C)n1cc2c(n1)C(=O)CC1(CCN(C(=O)c3cc(-c4ccncc4)nc4ccccc34)CC1)O2", "values": [{"measurement": "inhibition", "setting": "Acetyl-CoA carboxylase 1 [1]", "result": 100, "unit": "%"}, {"measurement": "inhibition of growth at 10 µM", "setting": "A549 [2]", "result": 79.3, "unit": "%"}, {"measurement": "inhibition of growth at 10 µM", "setting": "HepG2 [3]", "result": 80.1, "unit": "%"}, {"measurement": "IC50", "setting": "A549 [4]", "result": 550, "unit": "nM"}, {"measurement": "inhibition", "setting": "Acetyl-CoA carboxylase 1 [5]", "result": "Dose-dependent effect"}, {"measurement": "inhibition", "setting": "Acetyl-CoA carboxylase 1 [6]", "result": "Dose-dependent effect"}, {"measurement": "viability at 0.5 µM", "setting": "HepG2 [7]", "result": 33.1, "unit": "%"}, {"measurement": "Activity", "setting": "HepG2 [8]", "result": 67.68, "unit": "%"}, {"measurement": "Activity", "setting": "HepG2 [9]", "result": 21.46, "unit": "%"}, {"measurement": "Activity", "setting": "HepG2 [10]", "result": 78.83, "unit": "%"}, {"measurement": "Activity", "setting": "HepG2 [11]", "result": 14.71, "unit": "%"}, {"measurement": "Activity", "setting": "HepG2 [12]", "result": 4.9, "unit": "%"}, {"measurement": "Activity", "setting": "HepG2 [13]", "result": "Dose-dependent effect"}, {"measurement": "Activity", "setting": "HepG2 [14]", "result": "Active"}, {"measurement": "Activity", "setting": "HepG2 [15]", "result": "Dose-dependent effect"}, {"measurement": "viability at 1 µM", "setting": "HepG2 [16]", "result": 72.1, "unit": "%"}, {"measurement": "Activity", "setting": "HepG2 [17]", "result": 12.7, "unit": "%"}, {"measurement": "Activity", "setting": "HepG2 [18]", "result": 3.72, "unit": "%"}, {"measurement": "Activity", "setting": "HepG2 [19]", "result": 45.5, "unit": "%"}, {"measurement": "Activity", "setting": "HepG2 [20]", "result": 0.64, "unit": "%"}, {"measurement": "Activity", "setting": "HepG2 [21]", "result": "Active"}, {"measurement": "CI", "setting": "HepG2 [22]", "result": 0.366}, {"measurement": "CI", "setting": "HepG2 [23]", "result": 0.816}, {"measurement": "CI", "setting": "HepG2 [24]", "result": 0.737}]}]}
